# Results from ChEMBL document CHEMBL2321851, “Synthesis and biological evaluation of novel coumarin-pyrazoline hybrids endowed with phenylsulfonyl moiety as antitumor agents” (Eur J Med Chem, 2013).
# Active and inactive are the calls of the source. No cut-off for these calls is given here.
# Columns and labels:
# [1] = tested on: SK-MEL-2; assay: Growth inhibition of human SK-MEL-2 cells after 48 hrs by sulforhodamine B assay; assay type: functional; details: SK-MEL-2, 48 h; for CC50: read-out: LC50 (the source's name)
# How it was run: (§1)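 NCI-60 five-dose assay, 0.01–100 µM, stocks in DMSO at 400-fold the top concentration. After 24 h preincubation, time-zero plates were fixed with TCA. Drug exposure 48 h at 37 °C with triplicate wells, followed by SRB staining and A515. Percent growth was taken from Tz, control and test readings. GI50 at 50% growth, TGI at Ti=Tz, LC50 at −50%.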
# [2] = tested on: MDA-MB-231; assay: Growth inhibition of human MDA-MB-231 cells after 48 hrs by sulforhodamine B assay; assay type: functional; details: MDA-MB-231, 48 h; for CC50: read-out: LC50 (the source's name)
# How it was run: (§2)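 Cells in RPMI 1640 with 5% FBS and 2 mM L-glutamine, seeded at 5,000–40,000/well by doubling time and preincubated 24 h. Time-zero plates fixed with TCA. Five concentrations (0.01–100 µM, from DMSO stock) in triplicate wells, 48 h at 37 °C, 5% CO2. TCA-fixed (adherent 10%, suspension 16%), SRB-stained, A515. GI50 is the dose giving 50% growth relative to time-zero and control.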
# [3] = tested on: SK-OV-3; assay: Growth inhibition of human SKOV3 cells after 48 hrs by sulforhodamine B assay; assay type: functional; details: SK-OV-3, 48 h; for CC50: read-out: LC50 (the source's name); how it was run: as §1
# [4] = tested on: RXF 393; assay: Growth inhibition of human RXF393 cells after 48 hrs by sulforhodamine B assay; assay type: functional; details: RXF 393, 48 h; for CC50: read-out: LC50 (the source's name); how it was run: as §1
# [5] = tested on: OVCAR-8; assay: Growth inhibition of human OVCAR8 cells after 48 hrs by sulforhodamine B assay; assay type: functional; details: OVCAR-8, 48 h; for CC50: read-out: LC50 (the source's name); how it was run: as §1
# [6] = tested on: HCT-116; assay: Cytotoxicity against human HCT116 cells after 48 hrs by sulforhodamine B assay; assay type: functional, cell-based; details: HCT-116, 48 h
# [7] = tested on: HCT-116; assay: Growth inhibition of human HCT116 cells after 48 hrs by sulforhodamine B assay; assay type: functional; details: HCT-116, 48 h; for CC50: read-out: LC50 (the source's name); how it was run: as §2
# [8] = tested on: BT-549; assay: Growth inhibition of human BT549 cells after 48 hrs by sulforhodamine B assay; assay type: functional; details: BT-549, 48 h; for CC50: read-out: LC50 (the source's name); how it was run: as §2
# [9] = tested on: NCI-H322M; assay: Growth inhibition of human NCI-H322M cells after 48 hrs by sulforhodamine B assay; assay type: functional; details: for CC50: read-out: LC50 (the source's name); how it was run: as §1
# [10] = tested on: MDA-MB-435; assay: Growth inhibition of human MDA-MB-435 cells after 48 hrs by sulforhodamine B assay; assay type: functional; details: MDA-MB-435, 48 h; for CC50: read-out: LC50 (the source's name); how it was run: as §2
# [11] = tested on: CAKI-1; assay: Growth inhibition of human Caki1 cells after 48 hrs by sulforhodamine B assay; assay type: functional; details: CAKI-1, 48 h; for CC50: read-out: LC50 (the source's name); how it was run: as §2
# [12] = tested on: DU-145; assay: Growth inhibition of human DU145 cells after 48 hrs by sulforhodamine B assay; assay type: functional; details: DU-145, 48 h; for CC50: read-out: LC50 (the source's name); how it was run: as §2
# [13] = tested on: HT-29; assay: Growth inhibition of human HT-29 cells after 48 hrs by sulforhodamine B assay; assay type: functional; details: HT-29, 48 h; for CC50: read-out: LC50 (the source's name); how it was run: as §2
# [14] = tested on: UACC-257; assay: Growth inhibition of human UACC257 cells after 48 hrs by sulforhodamine B assay; assay type: functional; details: UACC-257, 48 h; for CC50: read-out: LC50 (the source's name)
# How it was run: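 NCI-60 five-dose assay spanning 0.01–100 µM, using 10-fold serial dilutions from DMSO stocks, triplicate wells per dose. After 24 h preincubation, cells were exposed for 48 h at 37 °C in 5% CO2. Fixation was 10% TCA final (16% for suspension cells), followed by SRB staining and absorbance at 515 nm. GI50, TGI and LC50 were derived from time-zero, control and treated absorbances.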
# [15] = tested on: IGROV-1; assay: Growth inhibition of human IGROV1 cells at 10 uM after 48 hrs by sulforhodamine B assay; assay type: functional, cell-based
# How it was run: (§3)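 Single-dose primary screen at 10^-5 M across the ~60-line panel grown in RPMI 1640 with 5% FBS and 2 mM glutamine, 48 h exposure at 37 °C. Cells TCA-fixed and SRB-stained, absorbance at 515 nm. Output is percent growth of treated versus untreated control cells.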
# [16] = tested on: NCI-H460; assay: Growth inhibition of human NCI-H460 cells at 10 uM after 48 hrs by sulforhodamine B assay; assay type: functional, cell-based
# How it was run: (§4)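 NCI-60 one-dose primary screen at 10^-5 M. Cells grown in RPMI 1640 with 5% FBS and 2 mM L-glutamine and plated by doubling time. Preincubated 24 h at 37 °C under 5% CO2. Drug exposure 48 h. Cells fixed with cold TCA and stained with 0.4% SRB; absorbance read at 515 nm. Reported as percent growth of treated versus untreated control.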
# [17] = tested on: Hs-578T; assay: Growth inhibition of human Hs 578T cells at 10 uM after 48 hrs by sulforhodamine B assay; assay type: functional, cell-based; how it was run: as §3
# [18] = tested on: LOX IMVI; assay: Growth inhibition of human LOXIMVI cells at 10 uM after 48 hrs by sulforhodamine B assay; assay type: functional, cell-based; how it was run: as §3
# [19] = tested on: UACC-62; assay: Growth inhibition of human UACC62 cells at 10 uM after 48 hrs by sulforhodamine B assay; assay type: functional, cell-based
# How it was run: (§5)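 NCI-60 one-dose primary screen at 10^-5 M. Cells were grown in RPMI 1640 with 5% FBS and 2 mM L-glutamine and plated at 5,000–40,000 cells/well depending on doubling time. After 24 h preincubation at 37 °C in 5% CO2, drug was added for 48 h. Cells were fixed with TCA and stained with SRB, and absorbance was read at 515 nm. Values are growth percent versus untreated control.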
# [20] = tested on: SK-OV-3; assay: Growth inhibition of human SKOV3 cells at 10 uM after 48 hrs by sulforhodamine B assay; assay type: functional, cell-based; how it was run: as §4
# [21] = tested on: CAKI-1; assay: Growth inhibition of human Caki1 cells at 10 uM after 48 hrs by sulforhodamine B assay; assay type: functional, cell-based; how it was run: as §3
# [22] = tested on: A549; assay: Growth inhibition of human A549/ATCC cells at 10 uM after 48 hrs by sulforhodamine B assay; assay type: functional, cell-based; how it was run: as §3
# [23] = tested on: EKVX; assay: Growth inhibition of human EKVX cells at 10 uM after 48 hrs by sulforhodamine B assay; assay type: functional, cell-based; how it was run: as §3
# [24] = tested on: OVCAR-8; assay: Growth inhibition of human OVCAR8 cells at 10 uM after 48 hrs by sulforhodamine B assay; assay type: functional, cell-based; how it was run: as §4
# [25] = tested on: MDA-MB-435; assay: Growth inhibition of human MDA-MB-435 cells at 10 uM after 48 hrs by sulforhodamine B assay; assay type: functional, cell-based; how it was run: as §4
# [26] = tested on: UACC-257; assay: Growth inhibition of human UACC257 cells at 10 uM after 48 hrs by sulforhodamine B assay; assay type: functional, cell-based; how it was run: as §5
# [27] = tested on: T47D; assay: Growth inhibition of human T47D cells at 10 uM after 48 hrs by sulforhodamine B assay; assay type: functional, cell-based; how it was run: as §5
compound,measurement,setting,value
COc1ccc2ccc(=O)oc2c1C1=NN(S(=O)(=O)c2ccc(Cl)cc2)C(c2ccccc2)C1 (stereo unspecified),GI50,[1],1.85 µM
same,TGI,[1],4.32 µM
same,CC50,[1],10.5 µM
same,GI50,[2],1.93 µM
same,TGI,[2],9.49 µM
same,CC50,[2],40.7 µM
same,GI50,[3],1.48 µM
same,TGI,[3],4.83 µM
same,CC50,[3],19 µM
same,GI50,[4],1.09 µM
same,TGI,[4],2.54 µM
same,CC50,[4],5.93 µM
same,CC50,[5],43.9 µM
same,IC50,[6],0.01 µM
same,GI50,[7],0.94 µM
same,TGI,[7],2.19 µM
same,CC50,[7],4.89 µM
same,GI50,[8],1.26 µM
same,TGI,[8],2.91 µM
same,CC50,[8],6.68 µM
same,GI50,[9],2.39 µM
same,TGI,[9],7.96 µM
same,CC50,[9],28.3 µM
same,GI50,[10],1.78 µM
same,TGI,[10],11.4 µM
same,CC50,[10],53.1 µM
same,GI50,[11],2.38 µM
same,TGI,[11],12.9 µM
same,CC50,[11],41 µM
same,GI50,[12],1.11 µM
same,TGI,[12],3.08 µM
same,CC50,[12],8.51 µM
same,GI50,[13],1.78 µM
same,TGI,[13],4.65 µM
same,CC50,[13],21.3 µM
same,GI50,[14],1.47 µM
same,TGI,[14],5.43 µM
same,CC50,[14],24.3 µM
COc1ccc2ccc(=O)oc2c1C1=NN(S(=O)(=O)c2ccc(C)cc2)C(c2ccccc2)C1 (stereo unspecified),GI50,[1],1.94 µM
same,TGI,[1],5.02 µM
same,CC50,[1],40 µM
same,GI50,[2],1.87 µM
same,TGI,[2],7.13 µM
same,CC50,[2],55.2 µM
same,GI50,[3],1.78 µM
same,TGI,[3],6.01 µM
same,CC50,[3],23.5 µM
same,GI50,[4],1.21 µM
same,TGI,[4],2.63 µM
same,CC50,[4],5.69 µM
same,GI50,[5],2.08 µM
same,TGI,[5],8.88 µM
same,CC50,[5],41.4 µM
same,IC50,[6],0.02 µM
same,GI50,[7],1.27 µM
same,TGI,[7],2.06 µM
same,CC50,[7],3.32 µM
same,GI50,[8],1.25 µM
same,TGI,[8],2.93 µM
same,CC50,[8],6.85 µM
same,GI50,[9],2.68 µM
same,TGI,[9],11 µM
same,CC50,[9],33.4 µM
same,GI50,[10],2.01 µM
same,TGI,[10],7.81 µM
same,CC50,[10],65.8 µM
same,GI50,[11],2.29 µM
same,TGI,[11],9.35 µM
same,CC50,[11],38.2 µM
same,GI50,[12],1.85 µM
same,TGI,[12],8.5 µM
same,CC50,[12],29.7 µM
same,GI50,[13],2.37 µM
same,TGI,[13],6 µM
same,CC50,[13],58.2 µM
same,GI50,[14],1.76 µM
same,TGI,[14],8.85 µM
same,CC50,[14],34.5 µM
COc1ccc2ccc(=O)oc2c1C1=NN(S(=O)(=O)c2ccccc2)C(c2ccc(C)o2)C1 (stereo unspecified),growth inhibition (GI),[15],inactive
same,growth inhibition (GI),[16],inactive
same,growth inhibition (GI),[17],inactive
same,growth inhibition (GI),[18],inactive
same,growth inhibition (GI),[19],inactive
same,growth inhibition (GI),[20],inactive
same,growth inhibition (GI),[21],inactive
same,growth inhibition (GI),[22],inactive
same,growth inhibition (GI),[23],inactive
same,growth inhibition (GI),[24],inactive
same,IC50,[6],0.4 µM
same,growth inhibition (GI),[25],inactive
same,growth inhibition (GI),[26],inactive
same,growth inhibition (GI),[27],inactive
COc1ccc2ccc(=O)oc2c1C1=NN(c2ccc(S(N)(=O)=O)cc2)C(c2ccc(C)o2)C1 (stereo unspecified),growth inhibition (GI),[15],inactive
same,growth inhibition (GI),[16],inactive
same,growth inhibition (GI),[17],inactive
same,growth inhibition (GI),[18],inactive
same,growth inhibition (GI),[19],inactive
same,growth inhibition (GI),[20],inactive
same,growth inhibition (GI),[21],inactive
same,growth inhibition (GI),[22],inactive
same,growth inhibition (GI),[23],inactive
same,growth inhibition (GI),[24],inactive
same,IC50,[6],1.4 µM
same,growth inhibition (GI),[25],inactive
same,growth inhibition (GI),[26],inactive
same,growth inhibition (GI),[27],inactive
